{
  "source": "paper PMC11094580",
  "about": "(EFSA Journal, 2024)",
  "key": {"[1]": {"tested_on": "Wistar rats", "assay": "In vivo comet assay in liver and duodenum", "set-up": "species or system rat", "conditions": "500, 1000, 2000 mg/kg bw per day, Wistar rats, M, gavage"}, "[2]": {"conditions": "ref Kanaze et al. (2007), cited from earlier work"}, "[3]": {"assay": "Solubility of naringenin in various solvents", "format": "physicochemical", "conditions": "for Naringenin concentration (solubility): 25°C"}, "[4]": {"tested_on": "Wistar rats", "conditions": "ref Selvam and Kaliyaperumal (2015), cited from earlier work"}, "[5]": {"tested_on": "Sprague Dawley rats", "assay": "Extended one-generation reproductive toxicity", "format": "in vivo, rat"}, "[6]": {"tested_on": "Mice (strain not specified)", "conditions": "Gavage, M, 3/group; ref Ortiz‐Andrade et al. (2008); cited from earlier work"}, "[7]": {"tested_on": "felodipine metabolism in human liver microsomes", "conditions": "substrate felodipine; ref Fasinu et al. (2013), Ho et al. (2001); cited from earlier work"}, "[8]": {"conditions": "human volunteers; ref Documentation provided to EFSA No. 4; cited from earlier work"}, "[9]": {"tested_on": "Wistar rats", "assay": "In vivo micronucleus assay in peripheral blood", "set-up": "species or system rat"}, "[10]": {"target": "simvastatin metabolism in human liver microsomes", "conditions": "ref Ubeaud et al. (1999); cited from earlier work"}, "[11]": {"tested_on": "CYP2C9", "conditions": "ref Lu et al. (2011); cited from earlier work"}, "[12]": {"tested_on": "Wistar rats", "conditions": "200 mg/kg bw per day, 20 weeks, gavage, male rats; ref Ganapathy et al. (2008); cited from earlier work"}, "[13]": {"tested_on": "felodipine metabolism by pig intestinal tissue slices", "conditions": "ref Fasinu et al. (2010); cited from earlier work"}, "[14]": {"tested_on": "ERβ and ERα", "conditions": "in vitro; ref Helle et al. (2015); cited from earlier work"}, "[15]": {"tested_on": "Wistar rats", "conditions": "50 mg/kg bw per day, 4 weeks; ref Motawi et al. (2014); cited from earlier work"}, "[16]": {"assay": "Stability as powder", "format": "physicochemical", "conditions": "room temperature (~ 22°C), long-term", "summary_of_the_method": "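The solid was held under accelerated conditions (45°C) and under normal storage at room temperature.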"}, "[17]": {"tested_on": "Clostridium orbiscindens", "conditions": "ref Schoefer et al. (2003); cited from earlier work"}, "[18]": {"tested_on": "CYP2B6", "conditions": "concentrations up to 10 μM; ref Lu et al. (2011); cited from earlier work"}, "[19]": {"tested_on": "CYP2D6", "conditions": "concentrations up to 10 μM; ref Lu et al. (2011); cited from earlier work"}, "[20]": {"conditions": "F1 C1A females, high‐dose group"}},
  "note": "“Also recorded” adds a separate entry of the source. Where two headings read alike, the source gives them in different places.",
  "data": [
    {"molecule": "O=C1CC(c2ccc(O)cc2)Oc2cc(O)cc(O)c21", "note": "(stereo not shown) [naringenin, 4H‐1‐Benzopyran‐4‐one, 2,3‐dihydro‐5,7‐dihydroxy‐2‐(4‐hydroxyphenyl)‐]", "values": [
      {"measurement": "Result", "setting": "[1]", "value": "Negative"},
      {"measurement": "Cmax", "setting": "[2]; single oral 135 mg (496 μmol) capsule", "value": 7.5, "unit": "µM"},
      {"measurement": "cumulative urinary excretion, percentage of administered dose", "setting": "[2]; single oral 135 mg capsule, 24 h after dosing", "value": "5.81 ± 0.81", "unit": "%"},
      {"measurement": "T max (time of peak plasma level)", "setting": "[2]; single oral 135 mg capsule", "value": 4, "unit": "h"},
      {"measurement": "peak plasma concentration (total naringenin)", "setting": "[2]; single oral 135 mg capsule", "value": 7.4, "unit": "µM"},
      {"measurement": "time of first appearance in plasma after dosing", "setting": "[2]; single oral 135 mg capsule", "value": 20, "unit": "min"},
      {"measurement": "Half-life of elimination (plasma)", "setting": "[2]; single oral 135 mg capsule, listed as NAR‐A", "value": "T ½ ~ 2.3 h"},
      {"measurement": "solubility", "setting": "[3]; 80% ethanol, 25 °C, organic solvent or mixture", "value": "~60", "unit": "mg/mL"},
      {"measurement": "Solubility in ethanol", "setting": "[3]; 95% ethanol", "value": "Soluble"},
      {"measurement": "Naringenin concentration (solubility)", "setting": "[3]; Ethanol", "value": "10 % (w/w)"},
      {"measurement": "Naringenin concentration (solubility)", "setting": "[3]; Ethanol, 80%", "value": "5 % (w/w)"},
      {"measurement": "Naringenin concentration (solubility)", "setting": "[3]; Propylene glycol", "value": "2.5 % (w/w)"},
      {"measurement": "solubility", "setting": "[3]; ethanol, 25 °C, organic solvent or mixture", "value": "~125", "unit": "mg/mL"},
      {"measurement": "solubility", "setting": "[3]; in water", "value": "Almost insoluble"},
      {"measurement": "Solubility in other", "setting": "[3]; other solvents", "value": "Soluble in ether and benzene"},
      {"measurement": "solubility", "setting": "[3]; propylene glycol, 25 °C, organic solvent or mixture", "value": "~25", "unit": "mg/mL"},
      {"measurement": "solubility", "setting": "[3]; water, 25 °C", "value": 0.05, "unit": "mg/mL"},
      {"measurement": "LD50", "setting": "[4]; Gavage, M, 10/group, arithmetic method", "value": 340, "unit": "mg/kg bw"},
      {"measurement": "LD50", "setting": "[4]; rats, considered not reliable by the Panel", "value": "about 330 mg/kg bw"},
      {"measurement": "Absolute organ weight", "setting": "[5]; F1 C1A females", "value": "↑ G3, G4 thymus; also recorded: ↑ G4 spleen and iliac lymph nodes"},
      {"measurement": "Thyroid hormone levels: T4", "setting": "[5]; F1 C1A females", "value": "T4: –"},
      {"measurement": "increase in mean platelet count", "setting": "[5]; [20]", "value": 25, "unit": "%"},
      {"measurement": "mean platelet count", "setting": "[5]; [20]", "value": "1138.20 × 10^3 cells/μL"},
      {"measurement": "Absolute organ weight", "setting": "[5]; F1 C1A males", "value": "↓ G2 and G3 testes and iliac lymph nodes; also recorded: ↓ G4 iliac lymph nodes"},
      {"measurement": "Lymphocyte typing (spleen): T helper cells (CD4+)", "setting": "[5]; F1 C1A males", "value": "T helper cells (CD4+): ↑ G2, G3 and G4, no dose‐related trend"},
      {"measurement": "Thyroid hormone levels: T4", "setting": "[5]; F1 C1A males", "value": "T4: –"},
      {"measurement": "Thyroid hormone levels: TSH", "setting": "[5]; F1 C1A males", "value": "TSH: –"},
      {"measurement": "Absolute organ weight", "setting": "[5]; F1 C1B females", "value": "↑ G4 thymus; also recorded: ↑ G3 uterus with cervix"},
      {"measurement": "Absolute organ weight", "setting": "[5]; F1 C1B males", "value": "↑ G3 thymus"},
      {"measurement": "Absolute organ weight", "setting": "[5]; F1 pups (surplus) females, PND 21", "value": "PND 21: ↓ G2 spleen; ↑ G3 spleen; ↓ G2 brain"},
      {"measurement": "Absolute organ weight", "setting": "[5]; F1 pups (surplus) males, PND 21", "value": "PND 21: ↑ G3 spleen"},
      {"measurement": "reduction of anogenital distance (AGD)", "setting": "[5]; F1 pups, PND4, highest dose females", "value": 4, "unit": "%"},
      {"measurement": "decreased normal sperm", "setting": "[5]; F1‐C1A cohort", "value": "~ 1%"},
      {"measurement": "increased sperm with abnormalities", "setting": "[5]; F1‐C1A cohort", "value": 50, "unit": "%"},
      {"measurement": "increase of thymus gland weight", "setting": "[5]; F1‐C1A females, highest dose group", "value": 24, "unit": "%"},
      {"measurement": "reduction of daily sperm production", "setting": "[5]; F1‐C1A males, high dose", "value": 2, "unit": "%"},
      {"measurement": "reduction of daily sperm production", "setting": "[5]; F1‐C1A males, low dose", "value": 7, "unit": "%"},
      {"measurement": "decrease of absolute iliac lymph node weight", "setting": "[5]; F1‐C1A males, mid dose", "value": 30, "unit": "%"},
      {"measurement": "mean pre-coital interval", "setting": "[5]; F1‐CB cohort, G3", "value": 7.6, "unit": "days"},
      {"measurement": "change in mean pup weight", "setting": "[5]; F2, PND 1, males, group G4‐C1B", "value": "−4", "unit": "%"},
      {"measurement": "change in mean pup weight", "setting": "[5]; F2, PND 4, females, group G4‐C1B", "value": "−8", "unit": "%"},
      {"measurement": "change in mean pup weight", "setting": "[5]; F2, PND 14, females, group G3‐C1B", "value": "−5", "unit": "%"},
      {"measurement": "change in mean pup weight", "setting": "[5]; F2, PND 14, females, group G4‐C1B", "value": "−5", "unit": "%"},
      {"measurement": "oestrous cycle length, increase following exposure", "setting": "[5]; P females, significant in lowest and highest exposed groups", "value": "up to 6%"},
      {"measurement": "mean pre-coital interval", "setting": "[5]; P generation, G4", "value": 8, "unit": "days"},
      {"measurement": "decrease in mean urinary pH value", "setting": "[5]; P males, high‐dose group", "value": 12, "unit": "%"},
      {"measurement": "increase in mean urinary specific gravity", "setting": "[5]; P males, high‐dose group", "value": 1, "unit": "%"},
      {"measurement": "margin of exposure (MoE)", "setting": "[5]; adults, chronic APET as flavouring substance, NOAEL 1320 mg/kg bw per day", "value": 1590},
      {"measurement": "margin of exposure (MoE)", "setting": "[5]; adults, chronic combined exposure incl. other food sources", "value": 1390},
      {"measurement": "fertility indices (pregnancy, parturition and gestation)", "setting": "[5]; all tested dose groups, P and F1‐C1B generations", "value": 100, "unit": "%"},
      {"measurement": "margin of exposure (MoE)", "setting": "[5]; children, acute combined exposure", "value": 48},
      {"measurement": "margin of exposure (MoE)", "setting": "[5]; children, chronic APET as flavouring substance, NOAEL 1320 mg/kg bw per day", "value": 630},
      {"measurement": "margin of exposure (MoE)", "setting": "[5]; children, chronic combined exposure incl. other food sources", "value": 550},
      {"measurement": "post-implantation loss", "setting": "[5]; high‐dose P females", "value": 12.6, "unit": "%"},
      {"measurement": "NOAEL (dietary concentration)", "setting": "[5]; mid‐dose", "value": "20,000 mg/kg feed"},
      {"measurement": "NOAEL", "setting": "[5]; mid‐dose, P males, pre‐cohabitation period", "value": 1320, "unit": "mg/kg bw per day"},
      {"measurement": "LD50", "setting": "[6]", "value": "> 5000", "unit": "mg/kg bw"},
      {"measurement": "IC50", "setting": "[7]", "value": 122, "unit": "µM"},
      {"measurement": "glucuronic acid and sulfate conjugates as share of the dose", "setting": "[8]", "value": "~ 20 % of the dose"},
      {"measurement": "% MNPCE frequency", "setting": "[9]; 500 mg/kg bw per day", "value": "0.06 ± 0.01", "unit": "%"},
      {"measurement": "% MNPCE frequency", "setting": "[9]; 2000 mg/kg bw per day", "value": "0.06 ± 0.02", "unit": "%"},
      {"measurement": "maximum tolerated dose (MTD)", "setting": "[9]; gavage at 0, 24 and 45 h, male and female rats", "value": 2000, "unit": "mg/kg bw per day"},
      {"measurement": "% MNPCE frequency", "setting": "[9]; mid‐dose (1000 mg/kg bw per day), male rats, blood 3 h after last administration", "value": "0.08 ± 0.01", "unit": "%"},
      {"measurement": "Ki", "setting": "[10]", "value": 23, "unit": "µM"},
      {"measurement": "IC50", "setting": "[11]", "value": "< 5", "unit": "µM"},
      {"measurement": "assessed biochemical parameters in stomach and liver", "setting": "[12]", "value": "no significant effects"},
      {"measurement": "IC50", "setting": "[13]", "value": 180, "unit": "µM"},
      {"measurement": "affinity for oestrogen receptors", "setting": "[14]", "value": "stronger affinity with ERβ than ERα"},
      {"measurement": "histopathological examination of the liver", "setting": "[15]", "value": "slight inflammatory cell infiltration in the portal areas"},
      {"measurement": "time remaining stable", "setting": "[16]", "value": "~2", "unit": "years"},
      {"measurement": "Results: conversion by C. orbiscindens", "setting": "[17]", "value": "converted 0.5 mM naringenin to 3‐(4‐hydroxyphenyl) propionic acid"},
      {"measurement": "inhibition", "setting": "[18]", "value": "No appreciable inhibition"},
      {"measurement": "inhibition", "setting": "[19]", "value": "No appreciable inhibition"}
    ]}
  ]
}
